Calls of active or inactive are those of the source. No cut-off for these calls is given here.
Key:
[1] = test system: Radical scavenging activity; experiment: Antioxidant activity assessed as DPPH free radical scavenging activity; type: functional
[2] = Cytotoxicity against rat PC12 cells at 0.01 to 100 uM after 24 hrs by MTT assay; type: cell-based; details: pc-12, 24 h
Method in brief: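 PC12 cells kept in RPMI-1640 with 10% heat-inactivated FBS and 1% penicillin-streptomycin at 37°C, 5% CO2. Seeded 1×10^4 cells/well, exposed to compound (0.01-100 μM) for 24 h. MTT (2.0 mg/ml) added for 4 h at 37°C, formazan dissolved in DMSO, read at 570/630 nm. Viability given as percent of control cultures.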

[3] = test system: PC-12; experiment: Neuroprotective activity against amyloid beta (1 to 42)-induced cytotoxicity in rat PC12 cells at 0.01 to 100 uM pretreated for 24 hrs followed by addition of 25 uM amyloid beta (1 to 42) by MTT assay; type: functional, cell-based
Method in brief: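 PC12 cells (RPMI-1640, 10% heat-inactivated FBS, 37°C, 5% CO2) pre-incubated with compound (0.01-100 μM) in serum-free medium for 24 h, then given 25 µM Aβ1-42. Untreated control lacked Aβ. Selegiline served as positive control. MTT 2.0 mg/ml for 4 h at 37°C, DMSO solubilization, 570/630 nm read. Mean percent viable cells versus untreated, mean ± SE, n=5.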

[4] = Neuroprotective activity against amyloid beta (1 to 42)-induced cytotoxicity in rat PC12 cells at 100 uM pretreated for 24 hrs followed by addition of 25 uM amyloid beta (1 to 42) by MTT assay; type: functional, PC-12
Method in brief: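 PC12 cells in RPMI-1640/10% heat-inactivated FBS, 37°C, 5% CO2, seeded 1×10^4 cells/well. Compound pre-incubation 24 h in serum-free medium, then 25 µM Aβ1-42 added; selegiline as positive control. MTT 2.0 mg/ml, 4 h at 37°C, formazan dissolved in DMSO, read 570/630 nm. Viability as % of untreated cells, mean ± SE, n=5.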

Row | Compound | IC50 [1] [µM] | Activity [2] | Activity [3] | Activity [4]
1 | O=C1O[C@H]([C@@H](O)CO)C(O)=C1O [ASCORBIC ACID] | 19.4 | – | – | –
2 | CN(C)c1ccc(/C=C2\CC/C(=C\c3ccc(N(C)C)cc3[N+](=O)[O-])C2=O)c([N+](=O)[O-])c1 | 47.8 | Non-toxic | Active | –
3 | CN(C)c1ccc(/C=C2/CNC/C(=C\c3ccc(N(C)C)cc3[N+](=O)[O-])C2=O)c([N+](=O)[O-])c1 | 25.7 | Non-toxic | Active | <=87%
4 | CCOC(OCC)c1ccc(/C=C2\CN(Cc3ccccc3)C/C(=C\c3ccc(C(OCC)OCC)cc3)C2=O)cc1 | 28.2 | Non-toxic | inactive | –
5 | CN(C)c1ccc(/C=C/C(=O)C2CCc3ccccc3C2=O)c([N+](=O)[O-])c1 (configuration not stated) | 49.1 | Non-toxic | Active | –
6 | CN1C/C(=C/c2ccc(N3CCCC3)cc2)C(=O)/C(=C/c2ccc(N3CCCC3)cc2)C1 | 43.3 | Non-toxic | inactive | –
7 | C#CCN(C)[C@H](C)Cc1ccccc1 | – | – | Active | –
8 | O=C1/C(=C\c2ccc(N3CCCC3)cc2)CNC/C1=C\c1ccc(N2CCCC2)cc1 | 26.9 | Non-toxic | inactive | –
9 | CCOC(OCC)c1ccc(/C=C2\CCC/C(=C\c3ccc(C(OCC)OCC)cc3)C2=O)cc1 | 20.1 | Non-toxic | Active | <=87%
10 | O=C1/C(=C/c2ccc(N3CCCC3)cc2)CCc2ccccc21 | 29.2 | Non-toxic | inactive | –
11 | O=C1/C(=C/c2ccc(N3CCCC3)cc2)CC/C1=C\c1ccc(N2CCCC2)cc1 | > 50 | Non-toxic | inactive | –
12 | CCOC(OCC)c1ccc(/C=C2\COC/C(=C\c3ccc(C(OCC)OCC)cc3)C2=O)cc1 | 29.3 | Non-toxic | inactive | –
13 | CCOC(OCC)c1ccc(/C=C2\CN(C)C/C(=C\c3ccc(C(OCC)OCC)cc3)C2=O)cc1 | 20.4 | Non-toxic | Active | <=87%
14 | O=C(/C=C/c1ccc(N2CCCC2)cc1)C1CCc2ccccc2C1=O (configuration not stated) | 27.9 | Non-toxic | inactive | –
15 | CN(C)c1ccc(/C=C/C(=O)/C=C/c2ccc(N(C)C)cc2[N+](=O)[O-])c([N+](=O)[O-])c1 | > 50 | Non-toxic | Active | –
16 | CCOC(OCC)c1ccc(/C=C2\CC/C(=C\c3ccc(C(OCC)OCC)cc3)C2=O)cc1 | – | Non-toxic | inactive | –

Row | Compound | IC50 [1] [µM] | Activity [2] | Activity [3] | Activity [4]
17 | CN(C)c1ccc(/C=C2\CCc3ccccc3C2=O)c([N+](=O)[O-])c1 | 23 | Non-toxic | Active | <=87%
18 | CCOC(OCC)c1ccc(/C=C2\CCc3ccccc3C2=O)cc1 | 39.5 | Non-toxic | inactive | –
19 | O=C1/C(=C\c2ccc(N3CCCC3)cc2)CN(Cc2ccccc2)C/C1=C\c1ccc(N2CCCC2)cc1 | > 50 | Non-toxic | inactive | –
20 | CN(C)c1ccc(/C=C2/CN(Cc3ccccc3)C/C(=C\c3ccc(N(C)C)cc3[N+](=O)[O-])C2=O)c([N+](=O)[O-])c1 | > 50 | Non-toxic | Active | –
21 | CN1C/C(=C/c2ccc(N(C)C)cc2[N+](=O)[O-])C(=O)/C(=C/c2ccc(N(C)C)cc2[N+](=O)[O-])C1 | 18.4 | Non-toxic | Active | <=87%
22 | CN(C)c1ccc(/C=C2\Cc3ccccc3C2=O)c([N+](=O)[O-])c1 | > 50 | Non-toxic | Active | –
23 | O=C1/C(=C\c2ccc(N3CCCC3)cc2)CCC/C1=C\c1ccc(N2CCCC2)cc1 | 31.3 | Non-toxic | inactive | –
24 | CCOC(OCC)c1ccc(/C=C2\Cc3ccccc3C2=O)cc1 | 37.2 | Non-toxic | inactive | –
25 | CCOC(OCC)c1ccc(/C=C/C(=O)C2CCc3ccccc3C2=O)cc1 (configuration not stated) | > 50 | Non-toxic | inactive | –
26 | O=C1/C(=C/c2ccc(N3CCCC3)cc2)Cc2ccccc21 | > 50 | Non-toxic | inactive | –
27 | CCOC(OCC)c1ccc(/C=C/C(=O)/C=C/c2ccc(C(OCC)OCC)cc2)cc1 | > 50 | Non-toxic | inactive | –
28 | CCOC(OCC)c1ccc(/C=C2\CNC/C(=C\c3ccc(C(OCC)OCC)cc3)C2=O)cc1 | 19.3 | Non-toxic | Active | <=87%
29 | CN(C)c1ccc(/C=C2/COC/C(=C\c3ccc(N(C)C)cc3[N+](=O)[O-])C2=O)c([N+](=O)[O-])c1 | 29.2 | Non-toxic | Active | –
30 | O=C1/C(=C\c2ccc(N3CCCC3)cc2)COC/C1=C\c1ccc(N2CCCC2)cc1 | > 50 | Non-toxic | inactive | –
31 | CN(C)c1ccc(/C=C2/CCC/C(=C\c3ccc(N(C)C)cc3[N+](=O)[O-])C2=O)c([N+](=O)[O-])c1 | 32.5 | Non-toxic | Active | –
32 | O=C(/C=C/c1ccc(N2CCCC2)cc1)/C=C/c1ccc(N2CCCC2)cc1 | > 50 | Non-toxic | inactive | –

Reference: ChEMBL document CHEMBL3286139, “Synthesis of α, β-unsaturated carbonyl based compounds as acetylcholinesterase and butyrylcholinesterase inhibitors: characterization, molecular modeling, QSAR studies and effect against amyloid β-induced cytotoxicity” (Eur J Med Chem, 2014)
